Measured values: ChEMBL document CHEMBL1125436, “Anthracene-9,10-diones as potential anticancer agents. Synthesis, DNA-binding, and biological studies on a series of 2,6-disubstituted derivatives” (J Med Chem, 1992)

Assays:
[1] = system: Nucleic Acid; test: Increase in Melting temperature (delta Tm) for Calf thymus DNA on interaction against ligand (mole ratio of 10:1); type: functional; conditions: Bos taurus
[2] = system: Nucleic Acid; test: Compound was evaluated for the increase in melting temperature (delta Tm) for calf Thymus DNA on interaction with Ligand at DNAp to ligand ratio 10:1; type: functional; conditions: Bos taurus
[3] = In vitro extracellular concentration required to reduce cell population to 50% against Chinese hamster V79 cells; type: functional, cell-based, Cricetulus griseus
Procedure, shortened: (§1)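 Cells seeded at ca. […] cells mL⁻¹, grown 24 h and counted to confirm log growth, then given compound (acetic acid salt or free base) in aqueous solution. Exposure 2 days for L1210 and Walker 256, 6 days for V79. Surviving cells counted; percent growth inhibition versus untreated controls; value is extracellular concentration giving 50% reduction.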

[4] = Estimated pKa value of the compound; type: physicochemical
[5] = system: L1210; test: In vitro extracellular concentration required to reduce cell population to 50% against L1210 leukemia cells; type: functional, cell-based; conditions: Mus musculus; procedure, shortened: as §1
[6] = system: Nucleic Acid; test: Increase in Melting temperature (delta Tm) for Micrococcus lysodeikticus DNA on interaction against ligand (mole ratio of 10:1); type: functional; conditions: Micrococcus luteus
Procedure, shortened: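 M. lysodeikticus DNA (28% A+T) in HNE buffer pH 7.0, dialysed and centrifuged before use; DNAP 0.10 mM with ligand 0.01 mM (10:1). A260 monitored against temperature; Tm at midpoint of normalized curve, ΔTm versus native DNA; mean of at least three determinations.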

[7] = In vitro extracellular concentration required to reduce cell population to 50% against Walker 256 (WS) carcinoma cells; type: functional, Rattus norvegicus; procedure, shortened: as §1
[8] = system: Nucleic Acid; test: Increase in Melting temperature (delta Tm) for Clostridium perfringens DNA on interaction against ligand (mole ratio of 10:1); type: functional
Procedure, shortened: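 Working DNAP 0.10 mM and ligand 0.01 mM. Absorbance at 260 nm was followed against temperature. Tm was taken at the midpoint of the normalized curve and compared with native DNA; mean of ≥3 determinations.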

[9] = system: Nucleic Acid; test: Compound was evaluated for the increase in melting temperature (delta Tm) for calf Thymus DNA on interaction with Ligand at DNAp to ligand ratio 40:1; type: functional; conditions: Bos taurus
[10] = system: Nucleic Acid; test: Compound was evaluated for the increase in melting temperature (delta Tm) for calf Thymus DNA on interaction with Ligand at DNAp to ligand ratio 20:1; type: functional; conditions: Bos taurus

SMILES | ΔTm [1] | ΔTm [2] | IC50 [3] [µM] | pKa [4] | IC50 [5] [µM] | ΔTm [6] | IC50 [7] [µM] | ΔTm [8] | ΔTm [9] | ΔTm [10]
CCN(CC)CC(=O)Nc1ccc2c(c1)C(=O)c1ccc(NC(=O)CN(CC)CC)cc1C2=O | 13.5 | 13.5 | 18 | 10 | 27 | > 16.6 | 19 | 16.6 | 3.7 | 7.7
O=C(CCN1CCC(CCO)CC1)Nc1ccc2c(c1)C(=O)c1ccc(NC(=O)CCN3CCC(CCO)CC3)cc1C2=O | – | > 15 | 3.95 | 10 | 2.3 | – | 5.5 | – | 4.3 | 8.3
O=C(CCN1CCCCC1)Nc1ccc2c(c1)C(=O)c1ccc(NC(=O)CCN3CCCCC3)cc1C2=O | > 15.3 | > 15.3 | 1.7 | 10.4 | 0.19 | > 14.5 | 2 | > 18.9 | 3.7 | 7.3
CCN(CC)CCC(=O)Nc1ccc2c(c1)C(=O)c1ccc(NC(=O)CCN(CC)CC)cc1C2=O | > 15.5 | > 15.5 | 2.9 | 10.8 | 0.34 | > 18.1 | 2.7 | > 20.5 | 3.7 | 7.7
O=C(CN1CCCCC1)Nc1ccc2c(c1)C(=O)c1ccc(NC(=O)CN3CCCCC3)cc1C2=O | 14.3 | 14.3 | 30 | 10 | 76 | 18.4 | > 100 | 19 | – | 8.2
CN1CCN(CCC(=O)Nc2ccc3c(c2)C(=O)c2ccc(NC(=O)CCN4CCN(C)CC4)cc2C3=O)CC1 | – | 9.2 | 1.8 | 9 | 1.7 | – | 3.1 | – | – | 4.4
CN1CCN(CC(=O)Nc2ccc3c(c2)C(=O)c2ccc(NC(=O)CN4CCN(C)CC4)cc2C3=O)CC1 | – | 13.6 | 4.6 | 9.5 | 6.5 | – | 4.6 | – | 4.2 | 8.2
O=C(CCN(CCO)CCO)Nc1ccc2c(c1)C(=O)c1ccc(NC(=O)CCN(CCO)CCO)cc1C2=O | 10.9 | 10.9 | 25.5 | 9 | 4.2 | > 15.7 | > 100 | 11.7 | 3.2 | 6.1
O=C(CCN1CCCCC1CO)Nc1ccc2c(c1)C(=O)c1ccc(NC(=O)CCN3CCCCC3CO)cc1C2=O (centres undefined) | – | 14.4 | 3.6 | 10 | 0.5 | – | 2.8 | – | 3.8 | 7.9
O=C1c2c(O)ccc(O)c2C(=O)c2c(NCCNCCO)ccc(NCCNCCO)c21 [MITOXANTRONE] | > 15 | > 15 | – | 7.4 | 0.002 | > 11.7 | 0.01 | > 26.4 | – | 7.4
O=C(CCN1CCCCC1CCO)Nc1ccc2c(c1)C(=O)c1ccc(NC(=O)CCN3CCCCC3CCO)cc1C2=O (centres undefined) | > 15.3 | > 15.3 | 12 | 10 | 0.28 | > 14.6 | 3.6 | > 18.5 | 4.1 | 9.2
O=C(CCN1CCOCC1)Nc1ccc2c(c1)C(=O)c1ccc(NC(=O)CCN3CCOCC3)cc1C2=O | – | 4.9 | 1.6 | 8 | 0.57 | – | 4.2 | – | – | 3
O=C(CCN1CCN(CCO)CC1)Nc1ccc2c(c1)C(=O)c1ccc(NC(=O)CCN3CCN(CCO)CC3)cc1C2=O | – | 7.2 | 19.5 | 9.5 | 4.2 | – | 6.6 | – | 2.9 | 4.6
O=C(CN1CCOCC1)Nc1ccc2c(c1)C(=O)c1ccc(NC(=O)CN3CCOCC3)cc1C2=O | – | 0.5 | > 100 | 7.4 | > 100 | – | > 100 | – | 0.5 | 0.5
